In brackets after ≈: the same amount, converted by molar mass.
Columns and labels:
[1] = Ex vivo receptor occupancy at GluN2B in Sprague-Dawley rat assessed as 3-[3H] 1-(azetidin-1-yl)-2-[6-(4-fluoro-3-methyl-phenyl)pyrrolo[3,2-b]pyridin-1-yl]-ethanone labelling at 3 mg/kg, po measured after 0.5 hrs by autoradiography; assay type: functional
Summary of the method: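 Rats dosed orally at 3 mg/kg in 20% HP-β-CD; brains taken at 0.5, 2 and 6 h. Ex vivo autoradiography of brain slices with the ³H pyrrolo[3,2-b]pyridine GluN2B tracer. Labelling expressed relative to matching brain areas of vehicle-treated animals; n=2, ± SEM.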

[2] = Cmax in Sprague-Dawley rat brain at 3 mg/kg, po after 2 hrs by LC-MS/MS analysis; assay type: ADME, organism-based; parameters: route oral, dose 3 mg/kg, time 2 hrs
Summary of the method: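 Oral dose of 3 mg/kg in 20% HP-β-CD to rats. Brain concentration was measured alongside ex vivo GluN2B occupancy over a 6 h time course (0.5, 2 and 6 h), n=2.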

[3] = Toxicity in Sprague-Dawley rat up to 500 mg/kg/day, po administered as nanosuspension measured for 14 days; assay type: organism-based; details: in vivo, 336 h, time 14 day
Summary of the method: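 Repeated daily oral dosing of a nanosuspension to rats for 14 days, with 500 mg/kg/day as the high dose. Clinical observations were recorded, and animals were moved to individual caging on Day 6.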

[4] = AUC (0 to 24 hrs) in Sprague-Dawley rat at 1000 mg/kg, po administered via gavage after 24 hrs using HPMC formulation by LC-MS/MS analysis; assay type: ADME, organism-based; parameters: route oral, dose 1000 mg/kg, time <=24; details: in vivo
[5] = AUC (infinity) in mouse at 0.5 mg/kg, iv by LC-MS/MS analysis; assay type: ADME, organism-based; parameters: time infinity, route intravenous, dose 0.5 mg/kg; details: in vivo
[6] = AUC (infinity) in monkey at 0.5 mg/kg, po by LC-MS/MS analysis; assay type: ADME, organism-based, Macaca mulatta; parameters: route oral, time infinity, dose 0.5 mg/kg; details: rhesus monkey, in vivo
[7] = Solubility of compound in 30% sulfobutylether-beta-cyclodextrin; assay type: physicochemical
Summary of the method: (§1)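 Solubility of the compound assessed in dosing excipients, including 30% SBE-β-CD, 50% PEG-400 and 20% HP-β-CD. The aim was a solution usable for rat dosing; the 20% HP-β-CD formulation was checked for a 0.1 mg/mL solution to support a 0.5 mg/kg dose.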

[8] = biological target: Cytochrome P450 3A4 (Homo sapiens, UniProt P08684); test: Time-dependent inhibition of CYP3A4 in human liver microsomes at 10 uM using testosterone as substrate by LC-MS/MS analysis; assay type: ADME
Sequence of Cytochrome P450 3A4 (P08684 whole entry): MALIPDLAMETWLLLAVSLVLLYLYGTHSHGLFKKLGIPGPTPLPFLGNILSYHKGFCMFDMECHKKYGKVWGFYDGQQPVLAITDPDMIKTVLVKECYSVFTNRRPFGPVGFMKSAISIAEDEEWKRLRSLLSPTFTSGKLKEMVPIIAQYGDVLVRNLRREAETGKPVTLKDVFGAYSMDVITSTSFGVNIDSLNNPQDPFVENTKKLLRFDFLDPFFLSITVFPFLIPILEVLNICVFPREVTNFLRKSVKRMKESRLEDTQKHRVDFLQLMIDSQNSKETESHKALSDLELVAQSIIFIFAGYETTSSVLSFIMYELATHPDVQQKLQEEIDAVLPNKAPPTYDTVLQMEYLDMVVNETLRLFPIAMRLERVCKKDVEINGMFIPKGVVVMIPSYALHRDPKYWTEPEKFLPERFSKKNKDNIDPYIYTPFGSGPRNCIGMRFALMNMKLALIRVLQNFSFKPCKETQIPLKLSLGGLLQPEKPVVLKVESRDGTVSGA
Summary of the method: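 CYP3A4 time-dependent inhibition in human liver microsomes. The compound (0.4 to 10 μM) was tested with and without 30 min preincubation. IC50 was taken from percent activity remaining versus vehicle, averaged over two independent experiments. A >2-fold IC50 shift after preincubation was the threshold for time-dependent inhibition.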

[9] = Negative allosteric modulation of human GluN1a/GluN2D receptor expressed in CHO cells assessed as inhibition of glutamate and glycine-induced calcium flux preincubated for 5 mins followed by glutamate and glycine addition and measured after 5 mins by calcium 5 dye based FLIPR assay; assay type: cell-based
Summary of the method: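 Tet-On CHO T-Rex cells expressing hGluN1a with GluN2A, 2B, 2C or 2D, plated at 20,000 cells/well and induced 24 h before the assay in the presence of ketamine. Cells loaded 1 h at room temperature with Calcium 5 dye, pH 7.4 HEPES buffer. Compound added 5 min, then glutamate (~EC80) plus 10 µM glycine for 5 min; FLIPR fluorescence normalized to control wells. Three independent runs in duplicate (two for some).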

[10] = Solubility of compound in phosphate buffer at pH 2 measured after 3 days; assay type: physicochemical; details: time 3 day
Summary of the method: (§2)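 Solubility in aqueous buffer at pH 2 and pH 7, and in simulated gastric and intestinal fluids.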

[11] = Solubility of compound in 50% polyethylene glycol 400; assay type: physicochemical; summary of the method: as §1
[12] = AUC (infinity) in dog at 0.5 mg/kg, po by LC-MS/MS analysis; assay type: ADME, organism-based, Canis lupus familiaris; parameters: time infinity, route oral, dose 0.5 mg/kg; details: in vivo
[13] = Cmax in monkey at 0.5 mg/kg, po by LC-MS/MS analysis; assay type: ADME, organism-based, Macaca mulatta; parameters: route oral, dose 0.5 mg/kg; details: rhesus monkey, in vivo
[14] = system: Rattus norvegicus; test: Ex vivo receptor occupancy at GluN2B in po dosed Sprague-Dawley rat assessed as total plasma concentration causing 70% 3-[3H] 1-(azetidin-1-yl)-2-[6-(4-fluoro-3-methyl-phenyl)pyrrolo[3,2-b]pyridin-1-yl]-ethanone labelling measured after 60 mins by autoradiography; assay type: functional, organism-based
Summary of the method: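 Oral dosing in rat at 8 dose levels, vehicle 20% HP-β-CD, 3 animals per group. Hippocampal GluN2B occupancy was measured ex vivo by autoradiography at 60 min post dose with the [3H] pyrrolopyridine tracer on brain slices. Labelling was expressed as percent of naïve control rats. EC70 was taken as the total (bound + unbound) plasma concentration giving 70% occupancy, with a 95% confidence interval.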

[15] = Drug level in Sprague-Dawley rat brain striatum at 0.03 mg/kg, iv after 120 min by LC-MS/MS analysis; assay type: ADME, organism-based; details: read-out: Drug uptake
Summary of the method: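 Single i.v. dose of 0.03 mg/kg in 50% (w/v) PEG/water, pH 7.4; rats n=3 per group, killed at 5, 10, 30, 60 and 120 min. Cerebellum, cortex, striatum and hippocampus dissected, weighed and homogenized; drug quantified by LC-MS/MS and normalized to tissue weight. P<0.05 taken as significant versus cerebellum.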

[16] = Ex vivo receptor occupancy at GluN2B in po dosed Sprague-Dawley rat assessed as 3-[3H] 1-(azetidin-1-yl)-2-[6-(4-fluoro-3-methyl-phenyl)pyrrolo[3,2-b]pyridin-1-yl]-ethanone labelling measured after 60 mins by autoradiography; assay type: functional, organism-based
Summary of the method: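 Oral dosing at 8 dose levels in 20% HP-β-CD; 3 rats per group. GluN2B occupancy in hippocampus measured 60 min post dose by ex vivo radiotracer autoradiography and calculated versus naïve controls, mean ± SEM. Plasma concentrations paired with occupancy to derive EC50 and dose ED50.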

[17] = Solubility of compound in FASSIF at pH 6.8 measured after 3 days; assay type: physicochemical; details: time 3 day; summary of the method: as §2
[18] = Cmax in Sprague-Dawley rat at 100 mg/kg, po administered via gavage after 24 hrs using nanosuspension formulation by LC-MS/MS analysis; assay type: ADME, organism-based; parameters: route oral, dose 100 mg/kg, time 24 hrs; details: in vivo
Summary of the method: (§3)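 Single oral gavage dose to male Sprague Dawley rats, 3 per dose level. Vehicles were a standard suspension in 5% HPMC (125, 250, 500 or 1000 mg/kg) or a nanosuspension (API:polymer 4:1), with stock diluted in vehicle on the day of dosing (100, 250 or 500 mg/kg). Blood was sampled at time points from 0.5 to 24 h.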

[19] = Volume of distribution at steady state in monkey at 0.1 mg/kg, iv by LC-MS/MS analysis; assay type: ADME, organism-based, Macaca mulatta; details: rhesus monkey, in vivo, read-out: Vdss
[20] = Half life in mouse at 2.5 mg/kg, po by LC-MS/MS analysis; assay type: ADME, organism-based; details: in vivo
[21] = AUC (0 to 24 hrs) in Sprague-Dawley rat at 250 mg/kg, po administered via gavage after 24 hrs using nanosuspension formulation by LC-MS/MS analysis; assay type: ADME, organism-based; parameters: route oral, dose 250 mg/kg, time <=24; details: in vivo; summary of the method: as §3
[22] = Clearance in mouse at 0.5 mg/kg, iv by LC-MS/MS analysis; assay type: ADME, organism-based; details: in vivo
[23] = Rattus norvegicus, Sprague-Dawley, po, 1 h, time 60 min

Cmax [2]: 765 ng/g
AUC(0-t) [4]: 22300 ng·h/mL
AUC(0-inf) [5]: 156 ng·h/mL
AUC(0-inf) [6]: 385 ng·h/mL
solubility [7]: < 1000 µg/mL
TDI [8]: Not Active
IC50 [9]: > 10 µM
solubility at 72 h [10]: < 4 µM
solubility [11]: < 1000 µg/mL
AUC(0-inf) [12]: 268 ng·h/mL
Cmax [13]: 167 ng/mL
Cp [14]: 716 ng/mL
concentration at 2 h [15]: 9.8 ng/mL
EC50 ([16]; Rattus norvegicus, Sprague-Dawley): 0.407 µg/mL (≈ 1.03 µM)
solubility at 72 h [17]: 8.4 µM (≈ 3.33 µg/mL)
Cmax [18]: 9000 ng/mL
Vd [19]: 0.8 L/kg
half-life [20]: 2.4 h
AUC(0-t) [21]: 86400 ng·h/mL
clearance [22]: 54 mL/min/kg
SMILES: Cn1c(=O)n(CC(=O)N2CCC2)c2cc(-c3ccc(C(F)(F)F)s3)cnc21
Occ [1]: 87%
Activity [3]: Non-Toxic
ED50 [16, 23]: 0.86 mg/kg
ED70 [16, 23]: 1.44 mg/kg
EC70 ([16]; time 60 min, 1 h): 0.716 µg/mL (≈ 1.81 µM)
fEC70 ([16]; time 60 min, 1 h): 40 ng/mL

Source: ChEMBL document CHEMBL4725355, “Design, Synthesis, and Preclinical Evaluation of 3-Methyl-6-(5-thiophenyl)-1,3-dihydro-imidazo[4,5-b]pyridin-2-ones as Selective GluN2B Negative Allosteric Modulators for the Treatment of Mood Disorders” (J Med Chem, 2020)
